Assay results published in ChEMBL document CHEMBL4118106 (J Med Chem, 2018).
Activity calls are given as the source filed them. The calls are words filed in the database; no cut-off is given here. Where a SMILES comes first, the peptide text is derived from it. Bridges are numbered along the chain shown (N, C = ends). [ ]: non-standard residue; d: D form. S5 = C=CCCC[C@](C)(N)C(=O)O; Nle = CCCC[C@H](N)C(=O)O

Legend:
[1] = Inhibition of EGFP-fused MERS-CoV spike protein mediated cell-cell fusion between viral protein expressing human 293T cells and human HuH7 target cells after 4 hrs by inverted fluorescence microscopic analysis; parameters: species or system Middle East respiratory syndrome-related coronavirus
In short: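 Huh-7 target cells expressing DPP4 were seeded at 5 × 10^4/well and kept at 37 °C for 5 h. Inhibitors were added, then 293T effector cells co-expressing S protein and EGFP (1 × 10^4/well); 293T/EGFP-only cells served as negative control. After 4 h coculture at 37 °C, fused and unfused cells were counted by fluorescence microscopy.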

[2] = Binding affinity to NHR peptide HR1P in pH 7.2 phosphate buffer at 50 uM after 30 mins by CD spectroscopic method
In short: (§1)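 Peptides were at 50 µM final in 50 mM PBS, pH 7.2. Equimolar HR1P/peptide mixtures were incubated at 25 °C for 30 min before CD scanning. α-Helicity was taken from [θ]222, where -33,000 deg cm2/dmol = 100% helix.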

[3] = (§2) Inhibition of MERS-CoV spike protein mediated cell-cell fusion between viral protein expressing human 293T cells and human HuH7 target cells assessed as decrease in pseudovirus infection preincubated with virus for 1 hr followed by HuH7 cells addition measured after 48 hrs by luciferase reporter gene assay; parameters: species or system Middle East respiratory syndrome-related coronavirus
In short: (§3)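 Graded peptide concentrations were preincubated with luciferase-reporter pseudovirus bearing MERS-CoV S for 1 h at room temperature. The mixture was added to Huh-7 or Calu-3 cells, with medium refreshed at 12 h. After a further 48 h at 37 °C, luciferase was read. Values are from three independent experiments, mean ± SD.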

[4] = Cytotoxicity against human HuH7 cells after 48 hrs by CCK-8 assay; type: cell-based, Huh-7
In short: (§4)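 Cells (1 × 10^5 per well) were preincubated at 37 °C for 12 h, then given graded peptide concentrations. After 48 h at 37 °C, CCK-8 was added and absorbance at 450 nm was read 2 h later.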

[5] = as §2, with “human Calu3” for “human HuH7”; parameters: species or system Middle East respiratory syndrome-related coronavirus; in short: as §3
Calu-3 = experiment: Cytotoxicity against human Calu3 cells at 100 uM after 48 hrs by CCK-8 assay; type: cell-based; details: calu-3, 48 h; in short: as §4
[6] = Binding affinity to NHR peptide HR1P in pH 7.2 phosphate buffer assessed as formation of alpha-helical complex at 50 uM after 30 mins by CD spectroscopic method; in short: as §1
[7] = Binding affinity to NHR peptide HR1P in pH 7.2 phosphate buffer assessed as thermal unfolding transition at 50 uM after 30 mins by CD spectroscopic method
In short: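 Equimolar HR1P/peptide mixtures, 50 µM final in 50 mM PBS pH 7.2, were preincubated at 25 °C for 30 min. Thermal denaturation was followed by CD at 222 nm over a 10–90 °C gradient at 2 °C/min.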

[8] = Binding affinity to NHR peptide HR1P in pH 7.2 phosphate buffer at 200 uM after 30 mins by N-PAGE analysis
In short: (§5)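 Stapled peptide and HR1P, each 200 µM (in 50 mM PBS or ddH2O), were incubated together at 25 °C for 30 min. Samples in Tris-glycine native sample buffer were run on an 18% Tris-glycine gel (pH 8.3 buffer) at 120 V for 3 h at room temperature and stained with Coomassie blue R250.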

[9] = Binding affinity to NHR peptide HR1P in pH 7.2 phosphate buffer at 250 uM after 30 mins by sedimentation velocity analysis
In short: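 HR1P/peptide mixtures at 250 µM in 50 mM PBS were incubated at 25 °C for 30 min. After an initial scan at 3000 rpm for 10 min, sedimentation velocity was run at 60,000 rpm, 280 nm, 20 °C, for 7 h. Weight-averaged molecular weights were obtained by fitting.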

[10] = Binding affinity to NHR peptide HR1P in pH 7.2 phosphate buffer assessed as formation of alpha-helical complex at 200 uM after 30 mins by N-PAGE analysis; in short: as §5
[11] = Middle East respiratory syndrome-related coronavirus

| SMILES | EC50 [1] | Activity [2] | EC50 [3, 11] | CC50 at 48 h [4] | EC50 [5, 11] | Activity (Calu-3) | Activity [6] | Tm [7] | Activity [8] | Activity [9] | Activity [10] | EC50 [3] | EC50 [5] |
| --- | --- | --- | --- | --- | --- | --- | --- | --- | --- | --- | --- | --- | --- |
| CSCC[C@H](NC(=O)[C@H](CCC(=O)O)NC(=O)[C@H](Cc1ccc(O)cc1)NC(=O)[C@@H](NC(=O)[C@H](CC(C)C)NC(=O)[C@H](CC(=O)O)NC(=O)[C@H](CC(C)C)NC(C)=O)[C@@H](C)O)C(=O)N[C@@H](CC(C)C)C(=O)N[C@@]1(C)CCC/C=C/CCC[C@@](C)(C(=O)N[C@H](C(=O)N[C@@H](CCCCN)C(=O)N[C@@H](C)C(=O)N[C@@H](CC(C)C)C(=O)N[C@@H](CC(N)=O)C(=O)N[C@@H](CCC(=O)O)C(=O)N[C@@H](CO)C(=O)N[C@@H](Cc2ccc(O)cc2)C(N)=O)C(C)C)NC(=O)[C@H](CCC(N)=O)NC(=O)[C@H](CCC(N)=O)NC(=O)[C@H](CC(C)C)NC1=O (Ac-LDLTYEML[S5]LQQ[S5]VKALNESY-NH2; staple (E) 9-13) | > 50 µM | inactive |  |  |  |  |  |  |  |  |  |  |  |
| CSCC[C@H](NC(=O)[C@H](CCC(=O)O)NC(=O)[C@H](Cc1ccc(O)cc1)NC(=O)[C@@H](NC(=O)[C@H](CC(C)C)NC(=O)[C@H](CC(=O)O)NC(=O)[C@H](CC(C)C)NC(C)=O)[C@@H](C)O)C(=O)N[C@@H](CC(C)C)C(=O)N[C@@H](CO)C(=O)N[C@@H](CC(C)C)C(=O)N[C@@H](CCC(N)=O)C(=O)N[C@@H](CCC(N)=O)C(=O)N[C@H](C(=O)N[C@H](C(=O)N[C@@H](CCCCN)C(=O)N[C@@]1(C)CCC/C=C\CCC[C@@](C)(C(=O)N[C@@H](Cc2ccc(O)cc2)C(N)=O)NC(=O)[C@H](CCC(=O)O)NC(=O)[C@H](CC(N)=O)NC(=O)[C@H](CC(C)C)NC1=O)C(C)C)C(C)C | 0.33 µM |  | 0.97 µM | > 100 µM | 1.58 µM | Non-Toxic | 45.6% | 76.4 °C | Active | Active |  |  |  |
| CSCC[C@H](NC(=O)[C@H](CCC(=O)O)NC(=O)[C@H](Cc1ccc(O)cc1)NC(=O)[C@@H](NC(=O)[C@H](CC(C)C)NC(=O)[C@H](CC(=O)O)NC(=O)[C@H](CC(C)C)NC(C)=O)[C@@H](C)O)C(=O)N[C@@H](CC(C)C)C(=O)N[C@@H](CO)C(=O)N[C@@H](CC(C)C)C(=O)N[C@@H](CCC(N)=O)C(=O)N[C@@]1(C)CCC/C=C\CCC[C@@](C)(C(=O)N[C@@H](CC(C)C)C(=O)N[C@@H](CC(N)=O)C(=O)N[C@@H](CCC(=O)O)C(=O)N[C@@H](CO)C(=O)N[C@@H](Cc2ccc(O)cc2)C(N)=O)NC(=O)[C@H](CCCCN)NC(=O)[C@H](C(C)C)NC(=O)[C@H](C(C)C)NC1=O (Ac-LDLTYEMLSLQ[S5]VVK[S5]LNESY-NH2; staple (Z) 12-16) | 0.26 µM |  | 3.03 µM | > 100 µM | 2.21 µM | Non-Toxic | 35.5% | 71.1 °C | Active | Active |  |  |  |
| CSCC[C@H](NC(=O)[C@H](CCC(=O)O)NC(=O)[C@H](Cc1ccc(O)cc1)NC(=O)[C@@H](NC(=O)[C@H](CC(C)C)NC(=O)[C@H](CC(=O)O)NC(=O)[C@H](CC(C)C)NC(C)=O)[C@@H](C)O)C(=O)N[C@@H](CC(C)C)C(=O)N[C@@H](CO)C(=O)N[C@@H](CC(C)C)C(=O)N[C@@]1(C)CCC/C=C/CCC[C@@](C)(C(=O)N[C@@H](C)C(=O)N[C@@H](CC(C)C)C(=O)N[C@@H](CC(N)=O)C(=O)N[C@@H](CCC(=O)O)C(=O)N[C@@H](CO)C(=O)N[C@@H](Cc2ccc(O)cc2)C(N)=O)NC(=O)[C@H](C(C)C)NC(=O)[C@H](C(C)C)NC(=O)[C@H](CCC(N)=O)NC1=O (Ac-LDLTYEMLSL[S5]QVV[S5]ALNESY-NH2; staple (E) 11-15) | > 50 µM |  |  |  |  |  | inactive |  |  |  | inactive |  |  |
| CCCC[C@H](NC(=O)[C@H](CCC(=O)O)NC(=O)[C@H](Cc1ccc(O)cc1)NC(=O)[C@@H](NC(=O)[C@H](CC(C)C)NC(=O)[C@H](CC(=O)O)NC(=O)[C@H](CC(C)C)NC(C)=O)[C@@H](C)O)C(=O)N[C@@H](CC(C)C)C(=O)N[C@@H](CO)C(=O)N[C@@H](CC(C)C)C(=O)N[C@@H](CCC(N)=O)C(=O)N[C@@]1(C)CCC/C=C\CCC[C@@](C)(C(=O)N[C@@H](CC(C)C)C(=O)N[C@@H](CC(N)=O)C(=O)N[C@@H](CCC(=O)O)C(=O)N[C@@H](CO)C(=O)N[C@@H](Cc2ccc(O)cc2)C(N)=O)NC(=O)[C@H](CCCCN)NC(=O)[C@H](C(C)C)NC(=O)[C@H](C(C)C)NC1=O (Ac-LDLTYE[Nle]LSLQ[S5]VVK[S5]LNESY-NH2; staple (Z) 12-16) | 0.63 µM |  |  | > 100 µM |  | Non-Toxic |  |  |  |  |  | 2.8 µM | 2.57 µM |
